Experimental data reported in ChEMBL document CHEMBL4411261, “Down-Regulation of the Androgen Receptor by G-Quadruplex Ligands Sensitizes Castration-Resistant Prostate Cancer Cells to Enzalutamide” (J Med Chem, 2018).
Calls of active or inactive are those of the source. The rule behind the calls is not given here.

Assays:
Quadruplex DNA [1] = assay: Stabilization of AR G-quadruplex oligonucleotide in human LNCAP cells assessed as reduction in AR-FL protein level by immunoblotting assay; format: cell-based
Method in brief: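 Lysate proteins immunoblotted. Vinculin or β-actin used as loading control, peroxidase-linked secondary antibodies, ECL chemiluminescent detection, autoradiography, densitometric scan. Untreated cells received DMSO.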

Quadruplex DNA [2] = assay: Stabilization of AR G-quadruplex oligonucleotide in human 22Rv1 cells assessed as reduction in AR mRNA expression at IC50 after 6 to 72 hrs by RT-PCR analysis; format: cell-based; settings: TDE = time-dependent effect
Method in brief: (§1)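 Transcripts quantified by TaqMan real-time PCR with RNaseP as normalizer; relative quantity versus untreated cells by the 2−ΔΔCt method. Panel genes measured with a 92-gene cancer-mechanism TaqMan array.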

[3] = Stabilization of AGTGAGAGTGAGAGAGAGAGTGAGAGTGAGAGTGA/TCACTCTCACTCTCACTCTCTCTCTCACTCTCACT dsDNA (unknown origin) assessed as change in melting temperature at 16 uM after 16 hrs in presence of 100 mM K+ by CD spectra analysis
Method in brief: (§2)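 CD: oligos at 4 μM final in 10 mM lithium cacodylate pH 7.4, 100 mM KCl, annealed 95 °C 5 min then 4 h room temperature; duplex from equimolar strands. Ligand 16 μM final, 16 h room temperature. Spectra 230−320 nm, 5 mm cell, two scans averaged at 20 °C, buffer-subtracted; melting from spectra 20−90 °C in 5 °C steps.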

[4] = Drug uptake in human 22Rv1 cells expressing full length androgen receptor H875Y point mutant at 160 nM after 24 hrs by DAPI staining-based fluorescence microscopic analysis; format: ADME, cell-based; settings: cwr22r, 0.16 µM
Quadruplex DNA [5] = assay: Stabilization of AR G-quadruplex oligonucleotide in human LNCAP cells assessed as reduction in AR mRNA expression at IC50 after 48 hrs by RT-PCR analysis; format: cell-based
Method in brief: (§3)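 Cells grown in RPMI-1640 with 10% fetal calf serum, 37 °C, 5% CO2, treated at an equitoxic concentration. Transcripts quantified by TaqMan real-time RT-PCR, normalized to RNaseP, expressed as relative quantity versus untreated cells (calibrator) by the 2−ΔΔCt method.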

Quadruplex DNA [6] = assay: Stabilization of AR G-quadruplex oligonucleotide in human 22Rv1 cells assessed as reduction in AR-VS protein level at IC50 after 48 hrs by Western immunoblot assay; format: cell-based
PC-3 [7] = assay: Synergistic cytotoxicity against human PC3 cells assessed as ED75 for Enzalutamide at 0.001 to 0.1 uM after 72 hrs by MTS assay
PC-3 [8] = assay: Synergistic cytotoxicity against human PC3 cells assessed as ED50 for Enzalutamide at 0.001 to 0.1 uM after 72 hrs by MTS assay; settings: PC-3, 72 h
CWR22R [9] = assay: Synergistic cytotoxicity against human 22Rv1 cells expressing full length androgen receptor H875Y point mutant assessed as ED75 for Enzalutamide at 0.001 to 0.1 uM after 72 hrs by MTS assay; format: functional
Method in brief: (§4)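 Cells in RPMI-1640 with 10% fetal calf serum were exposed to ligand (0.001−0.1 μM) plus enzalutamide (0.5−50 μM) at a fixed ratio, five concentrations, for 72 h at 37 °C, 5% CO2. Viability read by MTS absorbance at 490 nm after 4 h. Combination index computed at ED50 and ED75 by the Chou–Talalay method.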

CWR22R [10] = assay: Effect on c-MYC mRNA expression in human 22Rv1 cells at IC50 after 48 hrs by RT-PCR analysis; format: functional, cell-based; method in brief: as §1
Quadruplex DNA [11] = assay: Stabilization of AR G-quadruplex oligonucleotide in human PC3 cells assessed as down-regulation of BAX mRNA expression at IC50 after 48 hrs by RT-PCR analysis; format: cell-based
Method in brief: (§5)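 PC-3 cells (RPMI-1640, 10% fetal calf serum) exposed at an equitoxic concentration. Expression of 92 cancer-mechanism genes measured on TaqMan Arrays. Change versus untreated cells computed by 2−ΔΔCt, with RNaseP as normalizer.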

LNCaP = assay: Cytotoxicity against human LNCAP cells expressing androgen receptor T877A point mutant assessed as reduction in cell viability after 48 hrs by MTS assay; format: functional, cell-based
Method in brief: (§6)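 Cells kept in RPMI-1640 with 10% fetal calf serum, 37 °C, 5% CO2. Seeded, after 24 h treated with 0.0001, 0.001, 0.01, 0.1, 1 and 10 μM compound (DMSO stocks freshly diluted in medium) for 48 h. MTS added 4 h, absorbance 490 nm; IC50 from curves of % viability inhibition versus DMSO-treated cells against log concentration.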

Quadruplex DNA [12] = assay: Stabilization of AR G-quadruplex oligonucleotide in human 22Rv1 cells assessed as reduction in basal AKT1 levels at IC50 after 48 hrs by Western immunoblot assay; format: cell-based
CWR22R [13] = assay: Synergistic cytotoxicity against human 22Rv1 cells expressing full length androgen receptor H875Y point mutant assessed as combination index for reduction in cell viability measured at ED50 Enzalutamide at 0.001 to 0.1 uM after 72 hrs by MTS assay based Chou and Talay's plot analysis; format: functional; method in brief: as §4
[14] = Stabilization of AGTGAGAGTGAGAGAGAGAGTGAGAGTGAGAGTGA ssDNA (unknown origin) assessed as effect on conformational change at 16 uM after 16 hrs in presence of 100 mM K+ by CD spectra analysis; method in brief: as §2
Quadruplex DNA [15] = assay: Stabilization of AR G-quadruplex oligonucleotide in human 22Rv1 cells assessed as reduction in AR-FL protein level at IC50 after 48 hrs by Western immunoblot assay; format: cell-based
CWR22R [16] = assay: Cytotoxicity against human 22Rv1 cells expressing full length androgen receptor H875Y point mutant assessed as reduction in cell viability after 48 hrs by MTS assay; format: functional, cell-based; settings: 22Rv1, 48 h; method in brief: as §6
[17] = Stabilization of TTTTTAGTGAGAGTGAGAGAGAGAGTGAGAGTGAGAGTGATTTTTCTGCATATAAGCAGCTGCTTTTTGCC DNA (unknown origin) assessed as inhibition of polymerase progression at G4 site by measuring reduction in full length amplified product using GGCAAAAAGCAGCTGCTTATATGCAG as primer at 12.5 to 200 nM after 30 mins in presence of 5'-end labeled [gamma32P]ATP by phosphorimaging based taq polymerase stop assay
Method in brief: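 Primer 5′-labeled with [γ-32P]ATP by T4 polynucleotide kinase, 37 °C, 30 min. Labeled primer (72 nM final) annealed to template (36 nM final) in 10 mM lithium cacodylate pH 7.4, with or without 10 mM KCl, by heating at 95 °C for 5 min then slow cooling.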

Quadruplex DNA [18] = assay: Stabilization of AR G-quadruplex oligonucleotide in human DU145 cells assessed as down-regulation of MAX mRNA expression at IC50 after 48 hrs by RT-PCR analysis; format: cell-based; method in brief: as §1
Quadruplex DNA [19] = assay: Stabilization of AR G-quadruplex oligonucleotide in human PC3 cells assessed as up-regulation of WNT1 mRNA expression at IC50 after 48 hrs by RT-PCR analysis; format: cell-based; method in brief: as §5
Quadruplex DNA [20] = assay: Stabilization of AR G-quadruplex oligonucleotide in human 22Rv1 cells assessed as reduction in cyclin D1 protein level at IC50 after 48 hrs by Western immunoblot assay; format: cell-based
Quadruplex DNA [21] = assay: Stabilization of AR G-quadruplex oligonucleotide in human LNCAP cells assessed as reduction in AR mRNA expression at IC50 after 72 hrs by RT-PCR analysis; format: cell-based; method in brief: as §3

For `CN(C)CCCn1c(=O)c2ccc3c(=O)n(CCCN(C)C)c(=O)c4c5[nH]c6ccccc6[nH]c5c(c1=O)c2c34.Cl.Cl`, the Activity (Quadruplex DNA [1]) was “Active”, the Activity (Quadruplex DNA [2]) was “Tde” and the ΔTm [3] was 2.7 °C. For the same molecule, the Drug uptake [4] was “Active”, the Activity (Quadruplex DNA [5]) was “Active” and the Activity (Quadruplex DNA [6]) was “Active”. The ED75 (PC-3 [7]) was 21100 nM, the EC50 (PC-3 [8]) was 2180 nM and the ED75 (CWR22R [9]) was 370 nM. For the same molecule, the Activity (CWR22R [10]) was “inactive”, the Activity (Quadruplex DNA [11]) was “Active” and the IC50 (LNCaP) was 140 nM. The Activity (Quadruplex DNA [12]) was “Active”, the CI (CWR22R [13]) was less than 1 and the Activity [14] was “inactive”. For the same molecule, the Activity (Quadruplex DNA [15]) was “Active”, the IC50 (CWR22R [16]) was 10 nM and the inhibition [17] was “inactive”. For the same molecule, the Activity (Quadruplex DNA [18]) was “Active”, the Activity (Quadruplex DNA [19]) was “Active” and the Activity (Quadruplex DNA [20]) was “Active”. For the same molecule, the Activity (Quadruplex DNA [21]) was “inactive”.
